In ChEMBL document CHEMBL1122649, “3-Alkyl-2-aryl-3H-naphth[1,2-d]imidazoles, a novel class of nonacidic antiinflammatory agents” (J Med Chem, 1984):

Assays:
Format in all cases: functional
[1] = tested on: Rattus norvegicus; test: Antiinflammatory activity measured as the percentage inhibition of edema in carrageenan induced rat paw after peroral administration of 200 mg/kg of compound; details: route oral
How it was run: (§1)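 Female Wistar rats (120–150 g), 10 per dose, dosed orally with an aqueous suspension in 0.5% methocel (10 mL/kg) 1 h before 0.05 mL of 1% carrageenin in saline was injected into the right hind paw aponeurosis. Paw volume was read plethysmographically at injection and 4 h later. Inhibition is given relative to vehicle controls. Screening dose 200 mg/kg; 100 mg/kg was tested when inhibition exceeded 30%. Student's t test.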

[2] = tested on: Rattus norvegicus; test: Antiinflammatory activity was measured as the percentage inhibition of edema in carrageenan induced rat paw after peroral administration of 100 mg/kg of compound; details: route oral; how it was run: as §1
[3] = species on record: Rattus norvegicus; test: Compound was evaluated for its analgesic activity by Randall-Selitto test in comparison with that of Aspirine
How it was run: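 Randall–Selitto pain threshold, measured on the inflamed right hind paw of male Wistar rats (170–200 g), 10 per dose. Edema was induced with 0.1 mL of 20% yeast suspension in saline. Oral dosing in 0.5% methocel (10 mL/kg), highest dose one-fifth of LD50, then scaling down through 100, 50, 20, 10, 5 and 2 mg/kg. Threshold read before dosing, then hourly for 6 h. Potency expressed relative to aspirin = 1.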

[4] = tested on: Rattus norvegicus; test: Compound was evaluated for its antiinflammatory activity in the cotton pellet induced granuloma(CPG) in normal rats at the dose 200 mg/kg p.o.; details: route oral
How it was run: (§2)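 Male Wistar rats (150–180 g), 7 per group. Two sterile 50 mg cotton pellets were implanted subcutaneously in the interscapular region under ether. Oral dosing in 0.5% methocel (10 mL/kg) daily for 6 days, starting 6 h after surgery. Animals were killed 24 h after the last dose; pellets with granuloma were dried 24 h at 80 °C. Percent inhibition versus vehicle controls.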

[5] = species on record: Rattus norvegicus; test: Compound was evaluated for its gastroulcerogenic effect with respect to treated and control groups. Treated and control groups are not statistically different when the index is <1; P<0.05.
[6] = species on record: Rattus norvegicus; test: Compound was evaluated for its antipyretic activity by antipyresis effect in comparison with that of Aspirin.
How it was run: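 Male Sprague-Dawley rats (120–150 g), 6 per dose, starved 18 h and kept at 24 °C; rats above 38 °C were excluded. Fever was induced by subcutaneous 1 mL of filtered 5% peptone preincubated 48 h at 37 °C. Oral doses as in the analgesic test (top dose one-fifth of LD50, stepping down). Rectal thermocouple readings from 4 h after injection, then hourly for 4 h. Activity relative to aspirin = 1.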

[7] = tested on: Rattus norvegicus; test: (§3) Compound was evaluated for its antiinflammatory activity by adjuvant-induced polyarthritis test in rats at a dosage of 200 mg/kg administered orally; set-up: unit not given beside the values; details: route oral
How it was run: (§4)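 Female Wistar rats (130–150 g), 8 per dose. Killed Mycobacterium butyricum (0.6 mg in 0.1 mL mineral oil) was injected into the right hind plantar aponeurosis. Oral dosing in 0.5% methocel, once daily, curative scheme from day 14 to day 27. Read-outs: percent change in hind-paw volume versus controls; Newbould 0–4 lesion scores for front paws, tail and ears; plasma inflammation units by nephelometric turbidity before and after 30 min at 56 °C on day 27.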

[8] = tested on: Rattus norvegicus; test: as §3; details: route oral; how it was run: as §4
[9] = tested on: Rattus norvegicus; test: Compound was evaluated for its gastroulcerogenic effect in rats at a peroral dose of 200 mg/kg; details: route oral
[10] = tested on: Rattus norvegicus; test: (§5) Compound was evaluated for its antiinflammatory activity by adjuvant-induced polyarthritis test in rats at a dosage of 100 mg/kg administered orally; details: route oral; how it was run: as §4
[11] = tested on: Rattus norvegicus; test: as §5; set-up: unit not given beside the values; details: route oral; how it was run: as §4
[12] = tested on: Rattus norvegicus; test: Compound was evaluated for its antiinflammatory activity in the cotton pellet induced granuloma(CPG) in normal rats at the dose 100 mg/kg p.o.; details: route oral; how it was run: as §2
[13] = tested on: Rattus norvegicus; test: Compound was evaluated for its gastroulcerogenic effect in rats at a peroral dose of 200 mg/kg, P<0.05.; details: route oral

| Structure (SMILES) | inhibition in vivo at 200 mg/kg [1] [%] | inhibition in vivo at 100 mg/kg [2] [%] | Activity [3] | inhibition in vivo at 200 mg/kg [4] [%] | Activity [6] | also measured |
| --- | --- | --- | --- | --- | --- | --- |
| COc1ccc(-c2nc3c4ccccc4ccc3n2C(C)CO)cc1 (stereo not drawn) | 35 | 31 | – | – | – | – |
| COc1ccc(-c2nc3c4ccccc4ccc3n2C)cc1C | 35 | 24 | – | – | – | – |
| Cn1c(-c2cccc(Cl)c2)nc2c3ccccc3ccc21 | 7 | – | – | – | – | – |
| Cn1c(-c2ccccc2)nc2c3ccccc3ccc21 | 42 | 37 | 0.9 | 24 | 9.1 | Ulcerogenic index [5]: 0.33 |
| Cn1c(-c2ccncc2)nc2c3ccccc3ccc21 | 63 | 44 | 2.4 | 33 | 1.4 | Mean volume of hind paws [7]: 20; Arthritis scores [8]: 10; Inflammation units [8]: 3; Ulcerogenic index [9]: 0.31 |
| COc1ccccc1-c1nc2c3ccccc3ccc2n1C | 0 | – | – | – | – | – |
| Cn1c(-c2cccs2)nc2c3ccccc3ccc21 | 40 | 31 | 1 | 31 | 0.9 | Mean volume of hind paws [7]: 23; Arthritis scores [8]: 24; Inflammation units [8]: 18; Ulcerogenic index [9]: 0.12 |
| COc1cccc(-c2nc3c4ccccc4ccc3n2C)c1 | 21 | – | – | – | – | – |
| Cc1cc(-c2nc3c4ccccc4ccc3n2C)ccc1N(C)C | 69 | 64 | 2.8 | – | 10.5 | Arthritis scores [10]: 69; Inflammation units [10]: 84; Mean volume of hind paws [11]: 42; inhibition in vivo at 100 mg/kg [12]: 38%; Ulcerogenic index [9]: 0.21 |
| C=C(C)n1c(-c2ccc(OC)cc2)nc2c3ccccc3ccc21 | 58 | 54 | – | – | – | Arthritis scores [10]: 70; Inflammation units [10]: 68; Mean volume of hind paws [11]: 38 |
| Cn1c(-c2ccc(OCC(=O)O)cc2)nc2c3ccccc3ccc21 | 7 | – | – | – | – | – |
| CCOc1ccc(-c2nc3c4ccccc4ccc3n2C)cc1 | 45 | 37 | 0.3 | 40 | 2.2 | Mean volume of hind paws [7]: 25; Arthritis scores [8]: 43; Inflammation units [8]: 60; Ulcerogenic index [13]: 0.21 |
| C=Cn1c(-c2ccc(OC)cc2)nc2c3ccccc3ccc21 | 58 | 48 | 1.1 | 31 | 6.9 | Arthritis scores [10]: 39; Inflammation units [10]: 61; Mean volume of hind paws [11]: 34; Ulcerogenic index [9]: 0.3 |
| COc1ccc(-c2nc3c4ccccc4ccc3n2C2CC2)cc1 | 56 | 53 | 0.7 | 11 | 0.8 | Ulcerogenic index [9]: 0.29 |
| Cc1cc(-c2nc3c4ccccc4ccc3n2C)cc(C)c1N(C)C | 14 | – | – | – | – | – |
| CCC(C)n1c(-c2ccc(OC)cc2)nc2c3ccccc3ccc21 (stereo not drawn) | 18 | – | – | – | – | – |
| CCn1c(-c2ccc(OC)cc2)nc2c3ccccc3ccc21 | 52 | 49 | 1.1 | 31 | 2.9 | Mean volume of hind paws [7]: 21; Arthritis scores [8]: 21; Inflammation units [8]: 35; Ulcerogenic index [13]: 0.09 |
| COc1ccc(-c2nc3c4ccccc4ccc3n2CCO)cc1 | 11 | – | – | – | – | – |
| CCCCn1c(-c2ccc(OC)cc2)nc2c3ccccc3ccc21 | 25 | – | – | – | – | – |
| CNc1ccc(-c2nc3c4ccccc4ccc3n2C)cc1 | 59 | 47 | – | – | – | Ulcerogenic index [13]: 0.16; inhibition in vivo at 100 mg/kg [12]: 33% |
| CC(=O)Oc1ccc(-c2nc3c4ccccc4ccc3n2C)cc1 | 8 | – | – | – | – | – |
